The source of these data is ChEMBL document CHEMBL1126582, “Symmetry-based inhibitors of HIV protease. Structure-activity studies of acylated 2,4-diamino-1,5-diphenyl-3-hydroxypentane and 2,5-diamino-1,6-diphenylhexane-3,4-diol” (J Med Chem, 1993).

The structures appear in SMILES notation. ≈ marks a conversion by molar mass, not a printed value.

Data set [1] is described as follows: Estimated solubility (buffer pH 7.4). The class given is ADME. As to conditions: read-out: S. Put shortly: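 Solubility was estimated in pH 7.4 phosphate buffer.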
For data set [2], the system named is MT4. Put plainly: In vitro for cytotoxicity in MT-4 lymphocytes in the absence of HIV infection. It counts as functional. As to conditions: Homo sapiens. Put shortly: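 Uninfected MT-4 lymphocytes were cultured with compound. CC50 is the concentration at which 50% of cells remain viable.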
Data set [3] has as its system Human immunodeficiency virus 1. Description: In vitro for inhibition of cytopathic effect of HIV-1 3B in MT-4 lymphocytes. The class given is functional, organism-based. Put shortly:
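MT-4 lymphocytes were infected with HIV-1 3B at an MOI of either 0.001 or 0.032 tissue culture infective dose per cell. EC50 is the concentration preventing 50% of viral cytopathic effect, from a single triplicate assay. No effect means no activity up to 100 μM or up to the cytotoxic concentration.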
In general terms: Cytopathic effects are the visible damage that an infection or toxin causes in cultured cells.

Data set [4] has as its target Human immunodeficiency virus type 1 protease (Human immunodeficiency virus 1, UniProt Q72874). Put plainly: Inhibition of purified recombinant HIV-1 protease in a fluorogenic assay. Put shortly: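 Purified recombinant HIV-1 protease, with cleavage of the fluorogenic substrate DABCYL-[…]-Pro-Ile-Val-Gln-EDANS as read-out. Value is the inhibitor concentration giving 50% inhibition of protease activity.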

On to `CC(C)[C@H](NC(=O)CCN1CCOCC1)C(=O)N[C@@H](Cc1ccccc1)[C@@H](O)[C@@H](O)[C@H](Cc1ccccc1)NC(=O)[C@H](NC(=O)CCN1CCOCC1)C(C)C`, for which, in data set [1], the solubility is over 1050 µg/mL. Besides, the 50% cytotoxic concentration (CC50) – broadly, the concentration that lowers cell viability or growth by half – in data set [2] is over 100000 nM. Further, the EC50 (as a rule, the concentration that produces a half-maximal response) in data set [3] was determined as 53000 nM. Further, in data set [4], the IC50 – broadly, the point on the concentration scale where inhibition reaches its midpoint – turned out to be 23 nM.
With `CC(C)[C@H](NC(=O)N(C)Cc1ccccn1)C(=O)N[C@@H](Cc1ccccc1)[C@@H](O)[C@@H](O)[C@H](Cc1ccccc1)NC(=O)[C@H](NC(=O)N(C)Cc1ccccn1)C(C)C`, the solubility in data set [1] was 225 µg/mL (≈ 283 µM). In data set [2], this molecule came in with a half-maximal cytotoxic concentration (CC50) of over 100000 nM. In data set [3], a half-maximal effect (EC50) was put at 1500 nM. The IC50 in data set [4] was 1.66 nM.
Take `CC(C)[C@H](NC(=O)/C=C/c1cccnc1)C(=O)N[C@@H](Cc1ccccc1)C(O)[C@H](Cc1ccccc1)NC(=O)[C@H](NC(=O)/C=C/c1cccnc1)C(C)C` (stereo partly drawn): the solubility in data set [1] is 4.9 µg/mL (≈ 6.7 µM). In data set [2], the CC50 is over 100000 nM. This molecule also showed an EC50 in data set [3] of 2800 nM. In addition, in data set [4], the IC50 was found to be 2.2 nM.
Consider `CC(C)[C@H](NC(=O)OCc1cccnc1)C(=O)N[C@@H](Cc1ccccc1)[C@@H](O)[C@H](Cc1ccccc1)NC(=O)[C@H](NC(=O)OCc1ccccc1)C(C)C`, for which, in data set [1], the solubility was 0.9 µg/mL (≈ 1.22 µM). Moreover, the CC50 in data set [2] was over 100000 nM. In data set [3], the EC50 came out at 2800 nM. In data set [4], the IC50 amounted to 4 nM.
The matching figures for `CC(C)[C@H](NC(=O)N(C)Cc1cscn1)C(=O)N[C@@H](Cc1ccccc1)[C@H](O)[C@H](O)[C@H](Cc1ccccc1)NC(=O)[C@H](NC(=O)N(C)Cc1cscn1)C(C)C`: 6.5 µg/mL (≈ 8.05 µM), over 100000 nM, 500 nM and under 1 nM.
Taken in the same sequence, the figures for `CC(C)[C@H](NC(=O)N(C)CCc1ccccn1)C(=O)N[C@@H](Cc1ccccc1)[C@H](O)[C@H](O)[C@H](Cc1ccccc1)NC(=O)[C@H](NC(=O)N(C)CCc1ccccn1)C(C)C` were 86 µg/mL (≈ 104 µM), 95000 nM, 12000 nM and 31 nM.
Taken in the same sequence, the figures for `CC(C)[C@H](NC(=O)N(C)Cc1nccs1)C(=O)N[C@@H](Cc1ccccc1)[C@H](O)[C@H](O)[C@H](Cc1ccccc1)NC(=O)[C@H](NC(=O)N(C)Cc1nccs1)C(C)C` were 57 µg/mL (≈ 70.6 µM), over 100000 nM, 390 nM and under 1 nM.
With `CC(C)[C@H](NC(=O)N(C)Cc1nccs1)C(=O)N[C@@H](Cc1ccccc1)[C@@H](O)[C@H](O)[C@H](Cc1ccccc1)NC(=O)[C@H](NC(=O)N(C)Cc1nccs1)C(C)C`, the solubility in data set [1] was 101 µg/mL (≈ 125 µM). The CC50 in data set [2] was over 100000 nM. In data set [3], this molecule gave an EC50 of 390 nM. The concentration for half-maximal inhibition (IC50) in data set [4] is under 1 nM.
On to `CC(C)[C@H](NC(=O)N(C)Cc1cscn1)C(=O)N[C@@H](Cc1ccccc1)[C@@H](O)[C@@H](O)[C@H](Cc1ccccc1)NC(=O)[C@H](NC(=O)N(C)Cc1cscn1)C(C)C`, for which, in data set [1], the solubility was 286 µg/mL (≈ 354 µM). The 50% cytotoxic concentration (CC50) in data set [2] is over 100000 nM. This molecule returned an EC50 in data set [3] of 630 nM. Moreover, in data set [4], the IC50 is under 1 nM.
For `CC(C)[C@H](NC(=O)c1ccc2ccccc2n1)C(=O)N[C@@H](Cc1ccccc1)C(O)[C@H](Cc1ccccc1)NC(=O)[C@H](NC(=O)c1ccc2ccccc2n1)C(C)C` (stereo partly drawn), the solubility in data set [1] is 0.23 µg/mL (≈ 0.295 µM). Also, the CC50 in data set [2] is over 100000 nM. Further, the EC50 in data set [3] came out at 2100 nM. Further, the IC50 in data set [4] was found to be 1.6 nM.
The matching figures for `CC(C)[C@H](NC(=O)N(C)Cc1ccccn1)C(=O)N[C@@H](Cc1ccccc1)[C@H](O)[C@@H](O)[C@H](Cc1ccccc1)NC(=O)[C@H](NC(=O)N(C)Cc1csc(N)n1)C(C)C`: 386 µg/mL (≈ 473 µM), over 100000 nM, 560 nM and under 1 nM.
For the molecule `CC(C)[C@H](NC(=O)OCc1ccccn1)C(=O)N[C@@H](Cc1ccccc1)[C@@H](O)[C@H](O)[C@H](Cc1ccccc1)NC(=O)[C@H](NC(=O)OCc1ccccn1)C(C)C`, the solubility in data set [1] is 2.4 µg/mL (≈ 3.12 µM). The cytotoxic concentration (CC50) in data set [2] was over 100000 nM. In data set [3], this molecule registered a concentration for a half-maximal effect (EC50) of 60 nM. Also, the IC50 in data set [4] is under 1 nM.
